High-throughput results as filed in PubChem BioAssay.
EP2 mod = modulators of human EP2 prostaglandin E2 receptor. P43116. EP2-expressing cells, cAMP HTRF FRET, PGE2 co-stimulation. induction, % at 25 µM. actives 0.83% (n = 260,000);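 active = compounds whose cAMP rise, as percent of the full-agonist control response, exceeds 60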;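 also: rat C6 glioma line stably carrying human EP2 under a CMV promoter; the protocol text gives 20 µM as final concentration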
NPY2 pot ag = potentiators or agonists of human neuropeptide Y receptor Y2 | P49146 | cells expressing NPY-Y2, potentiator/agonist read-out | activation, % at 3.6 µM | actives 0.45% (n = 220,000) | AID 1359; in the data active = activation above about 27%;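 also: cells stimulated with NPY near EC25 plus isoproterenol at EC100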
Target sequence (P49146 whole entry, looked up): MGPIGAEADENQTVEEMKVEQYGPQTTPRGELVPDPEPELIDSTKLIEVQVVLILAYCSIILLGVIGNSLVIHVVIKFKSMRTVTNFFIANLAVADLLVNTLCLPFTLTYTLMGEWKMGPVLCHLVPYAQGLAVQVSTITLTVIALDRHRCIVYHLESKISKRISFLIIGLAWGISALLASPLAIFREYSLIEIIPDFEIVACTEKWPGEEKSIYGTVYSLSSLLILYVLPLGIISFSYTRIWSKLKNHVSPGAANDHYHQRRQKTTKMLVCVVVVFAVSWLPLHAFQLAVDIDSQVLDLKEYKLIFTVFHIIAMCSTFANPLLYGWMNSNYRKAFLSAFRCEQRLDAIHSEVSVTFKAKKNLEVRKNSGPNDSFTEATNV
NPY-Y2 antag = blocks the human neuropeptide Y Y2 receptor | P49146 | NPY-Y2 expressing cells, antagonist mode | inhibition, % at 2.7 µM | actives 0.99% (n = 140,000) | AID 793; in the data active = inhibition above about 17%
NPY-Y1 antag = blocks the human neuropeptide Y Y1 receptor | actives 1% (n = 200,000) | HEK293-CNG Y1 cells, membrane potential fluorescence; NPY at EC95, then isoproterenol | inhibition, % at 3.6 µM | P25929;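 active = inhibition above the campaign mean inhibition of all tested compounds plus 3 SD, cut at about 20% in these data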
Target sequence (P25929 whole entry, looked up): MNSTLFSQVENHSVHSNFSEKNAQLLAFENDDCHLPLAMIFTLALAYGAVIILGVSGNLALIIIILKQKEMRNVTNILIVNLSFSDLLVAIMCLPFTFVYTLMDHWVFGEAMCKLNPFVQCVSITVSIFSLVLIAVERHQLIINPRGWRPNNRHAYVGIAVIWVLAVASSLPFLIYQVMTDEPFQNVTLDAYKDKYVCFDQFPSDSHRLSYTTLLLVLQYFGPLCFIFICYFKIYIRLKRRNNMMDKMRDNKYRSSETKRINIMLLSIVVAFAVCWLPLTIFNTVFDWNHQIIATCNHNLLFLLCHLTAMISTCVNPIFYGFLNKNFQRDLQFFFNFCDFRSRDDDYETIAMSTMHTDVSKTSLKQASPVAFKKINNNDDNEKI
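Material: HEK293 cells with Y1 receptor plus CNG channel; times: compound incubation 1 h at room temperature, readout 45 min post-stimulation; signal: fluorescence, membrane potential probe; read-out basis: fluorescence ratio normalized to % inhibition between controls; benchmarks: full-block control isoproterenol-only wells, zero-block control NPY plus isoproterenol wells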
NPY-Y1 PAM-ag = human NPY-Y1 potentiation or agonism, primary screen; activation, % at 3.6 µM; actives 0.37% (n = 220,000); AID 1304; NPY-Y1 expressing cells, potentiator/agonist activation; in the data active = activation above about 33%, passing the limit was not always enough;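 also: cells stimulated with NPY at EC10 then isoproterenol at EC100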
EP2 antag = EP2 receptor (human) inhibition | AID 1422 | actives 0.52% (n = 260,000) | inhibition, % at 25 µM | C6 glioma cells expressing human EP2, cAMP TR-FRET; cells stimulated with saturating PGE2;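 active = percent inhibition above 40 after rounding to a whole number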;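 also: rat C6 glioma host cells with rolipram phosphodiesterase inhibitor present; the protocol text gives 20 µM as final concentration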
NPY-Y2 pot conf = confirmation of human NPY-Y2 receptor potentiators or agonists; actives 20% (n = 450); AID 1539; cell-based NPY-Y2 potentiator/agonist assay; shares compounds with NPY2 pot ag; activation, % at 3.6 µM; in the data active = activation above about 33%
NPY-Y1 potentiator = potentiates or activates NPY-Y1, counter-screen for NPY-Y2 hits | shares compounds with NPY2 pot ag | Y1 HEK293-CNG cells, membrane potential fluorescence | activation, % at 3.6 µM | actives 20% (n = 450) | AID 1651; in the data active = activation above about 45%;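 also: cells stimulated with submaximal NPY then isoproterenol with phosphodiesterase inhibitor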
NPY-Y1 ag 2 = counter-screen for NPY-Y2 potentiators: agonists of human NPY-Y1; shares compounds with NPY2 pot ag; HEK293 Y1-CNGC, membrane potential fluorescence, agonism; activation, % at 3.6 µM; actives 37% (n = 450); AID 1702;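 active = activation above the mean of DMSO-only control wells plus 3 SD, cut at about 18% in these data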;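 also: cells stimulated with 1 µM isoproterenol plus the PDE inhibitor Ro 20-1724; Y1 agonists lower the membrane potential dye signal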
CNGC inh = cyclic nucleotide gated channel inhibition as counter-screen; shares compounds with NPY2 pot ag; HEK293-CNG parental, isoproterenol cAMP, membrane potential fluorescence; inhibition, % at 3.6 µM; actives 32% (n = 450); AID 1703;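 active = inhibition above the control-well mean plus 3 SD of those wells, cut at about 22% in these data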
NPY-Y2 ag 2 = activates human NPY-Y2 receptor in potentiator counter-screen | HEK293 Y2/CNGC cells, membrane potential fluorescence, agonist mode | actives 56% (n = 450) | shares compounds with NPY2 pot ag | activation, % at 3.6 µM;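 active = activation above the mean of solvent-only control wells plus 3 SD, cut at about 10% in these data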;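 also: cells stimulated by isoproterenol with no NPY added so direct agonism is tested; agonism lowers probe fluorescence through less cAMP and CNG channel opening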
A number is an active result. An excerpt weighted towards active compounds, which were near 2.8% of everything screened.

What do the screens show for `Cc1cccc(CSC(Nc2ccc(F)cc2)=C(C#N)C#N)c1`?
EP2 mod: inactive; NPY2 pot ag: 40; NPY-Y2 antag: inactive; NPY-Y1 antag: inactive; NPY-Y1 PAM-ag: inactive; EP2 antag: inactive; NPY-Y2 pot conf: inactive; NPY-Y1 potentiator: inactive; NPY-Y1 ag 2: inactive; CNGC inh: inactive; NPY-Y2 ag 2: inactive

How did Cc1ccc(NC(=O)Nc2cccc([N+](=O)[O-])c2)cc1F do in these assays?
EP2 mod: inactive; NPY2 pot ag: 31.6; NPY-Y2 antag: inactive; NPY-Y1 antag: inactive; NPY-Y1 PAM-ag: inactive; EP2 antag: inactive; NPY-Y2 pot conf: inactive; NPY-Y1 potentiator: inactive; NPY-Y1 ag 2: inactive; CNGC inh: inactive; NPY-Y2 ag 2: 17.1

Results for c1ccc(-c2nc(-c3cccs3)[nH]c2-c2ccccc2)cc1 ?
EP2 mod: inactive; NPY2 pot ag: 41.1; NPY-Y2 antag: inactive; NPY-Y1 antag: inactive; NPY-Y1 PAM-ag: inactive; EP2 antag: inactive; NPY-Y2 pot conf: inactive; NPY-Y1 potentiator: 45.7; NPY-Y1 ag 2: 26.6; CNGC inh: 26.2; NPY-Y2 ag 2: 28.2

How did Cc1ccc(NC(=O)CN(C)CC(=O)Nc2ccccc2Oc2ccccc2)cc1 do in these assays?
EP2 mod: inactive; NPY2 pot ag: inactive; NPY-Y1 antag: inactive; NPY-Y1 PAM-ag: inactive; EP2 antag: inactive

Results for O=C(Nc1ccc(S(=O)(=O)Nc2ncccn2)cc1)c1ccc(Br)s1 ?
EP2 mod: inactive; NPY2 pot ag: 27.7; NPY-Y2 antag: inactive; NPY-Y1 antag: inactive; NPY-Y1 PAM-ag: inactive; EP2 antag: inactive; NPY-Y2 pot conf: inactive; NPY-Y1 potentiator: inactive; NPY-Y1 ag 2: inactive; CNGC inh: inactive; NPY-Y2 ag 2: inactive

How did CCn1c(N(C)Cc2ccccc2)nc2c1c(=O)[nH]c(=O)n2C do in these assays?
EP2 mod: inactive; EP2 antag: inactive

What do the screens show for `COCCN1C(=O)C(=O)/C(=C(\O)c2cccc(OC)c2)C1c1ccc(O)c(OC)c1` (configuration not stated)?
EP2 mod: inactive; EP2 antag: inactive

Results for O=C(C1=C(Nc2ccccc2)c2ccccc2S(=O)(=O)N1)c1ccccc1 ?
EP2 mod: inactive; NPY2 pot ag: inactive; NPY-Y2 antag: inactive; NPY-Y1 antag: inactive; NPY-Y1 PAM-ag: inactive; EP2 antag: inactive

How did CCc1nnc(N2CCN(c3ncnc4c3oc3ccccc34)CC2)s1 do in these assays?
EP2 mod: inactive; NPY2 pot ag: inactive; NPY-Y2 antag: inactive; NPY-Y1 antag: inactive; NPY-Y1 PAM-ag: inactive; EP2 antag: inactive

How did COC(=O)CN1C(=O)NC2NC(=O)NC21 (configuration not stated) do in these assays?
EP2 mod: inactive; EP2 antag: inactive

How did CCOc1cc(C(=S)N2CCOCC2)ccc1OS(=O)(=O)c1ccc(NC(C)=O)cc1 do in these assays?
EP2 mod: inactive; NPY2 pot ag: 32.8; NPY-Y2 antag: inactive; NPY-Y1 antag: inactive; NPY-Y1 PAM-ag: inactive; EP2 antag: inactive; NPY-Y2 pot conf: inactive; NPY-Y1 potentiator: inactive; NPY-Y1 ag 2: inactive; CNGC inh: inactive; NPY-Y2 ag 2: inactive

How did COc1ccc(NS(=O)(=O)c2ccc(NC(=O)c3ccc(CN4CCOCC4)cc3)cc2)cc1 do in these assays?
EP2 mod: inactive; NPY2 pot ag: 24; NPY-Y1 antag: inactive; NPY-Y1 PAM-ag: inactive; EP2 antag: inactive; NPY-Y2 pot conf: inactive; NPY-Y1 potentiator: inactive; NPY-Y1 ag 2: inactive; CNGC inh: inactive; NPY-Y2 ag 2: inactive

What do the screens show for `CN(C)c1ccc(/C=C(/NC(=O)c2ccccc2)C(=O)N/N=C/c2ccc([N+](=O)[O-])c(O)c2)cc1`?
EP2 mod: inactive; NPY2 pot ag: 33; NPY-Y2 antag: inactive; NPY-Y1 antag: inactive; NPY-Y1 PAM-ag: inactive; EP2 antag: inactive; NPY-Y2 pot conf: 34; NPY-Y1 potentiator: inactive; NPY-Y1 ag 2: 35; CNGC inh: 26; NPY-Y2 ag 2: 27

Results for COCCN(CCOC)c1ncnc2c1cnn2-c1ccc(Cl)cc1 ?
EP2 mod: inactive; NPY2 pot ag: inactive; NPY-Y2 antag: inactive; NPY-Y1 antag: inactive; NPY-Y1 PAM-ag: inactive; EP2 antag: inactive

Results for CN(C)C(CN=C1NS(=O)(=O)c2ccccc21)c1ccco1 (configuration not stated) ?
EP2 mod: inactive; NPY2 pot ag: 51; NPY-Y1 antag: inactive; NPY-Y1 PAM-ag: inactive; EP2 antag: inactive; NPY-Y2 pot conf: inactive; NPY-Y1 potentiator: inactive; NPY-Y1 ag 2: inactive; CNGC inh: inactive; NPY-Y2 ag 2: inactive

How did Clc1ccc(OCc2nnc(SCc3nc4ccccc4[nH]3)n2Cc2ccco2)cc1 do in these assays?
EP2 mod: inactive; NPY2 pot ag: 40.4; NPY-Y2 antag: inactive; NPY-Y1 antag: inactive; NPY-Y1 PAM-ag: inactive; EP2 antag: inactive; NPY-Y2 pot conf: inactive; NPY-Y1 potentiator: inactive; NPY-Y1 ag 2: inactive; CNGC inh: inactive; NPY-Y2 ag 2: 14.4

What do the screens show for `CC(=O)c1[nH]c(C)c(C(=O)NCCn2nc3c(C)cc4ccc(C)cc4n3c2=O)c1C`?
EP2 mod: inactive; EP2 antag: inactive

How did O=C(CNCCC1=CCCCC1)Nc1ccc(N2CCCCCC2)cc1 do in these assays?
EP2 mod: inactive; NPY2 pot ag: 44.5; NPY-Y2 antag: inactive; NPY-Y1 antag: inactive; NPY-Y1 PAM-ag: inactive; EP2 antag: inactive; NPY-Y2 pot conf: 38.7; NPY-Y1 potentiator: 45.0; NPY-Y1 ag 2: 36.9; CNGC inh: 37.6; NPY-Y2 ag 2: 46.1

Results for Cc1cccc2cc(CN(Cc3ccco3)C(=O)Nc3ccc(F)cc3)c(=O)[nH]c12 ?
EP2 mod: inactive; EP2 antag: inactive

What do the screens show for `CCC(c1nnnn1CCc1ccccc1)N(Cc1cc2cccc(C)c2[nH]c1=O)CC1CCCO1` (configuration not stated)?
EP2 mod: inactive; EP2 antag: inactive

What do the screens show for `N=C1CCC(=N)c2c1c(O)c1ccccc1c2O`?
EP2 mod: inactive; NPY2 pot ag: 40.7; NPY-Y1 PAM-ag: inactive; EP2 antag: inactive; NPY-Y2 pot conf: inactive; NPY-Y1 potentiator: inactive; NPY-Y1 ag 2: 23.2; CNGC inh: inactive; NPY-Y2 ag 2: 18.2

How did CCNC(=S)N(CCN(C)C)Cc1cc2ccc(C)c(C)c2[nH]c1=O do in these assays?
EP2 mod: inactive; EP2 antag: inactive
